The values that follow come from ChEMBL document CHEMBL4428038, “Overcoming chloroquine resistance in malaria: Design, synthesis and structure-activity relationships of novel chemoreversal agents” (Eur J Med Chem, 2016).

In one test the test system is Plasmodium falciparum K1. Nature of the test: Inhibition of CRT CVIET haplotype mutant in Plasmodium falciparum K1 isolate MRA-159 infected in erythrocytes assessed as chloroquine-coumarin probe accumulation at 10 uM after 10 hrs by Hoechst 33342 staining based flow cytometry (reference value: 35.57 +/- 3.84%). Type of test: cell-based. More on the design: scale not given: the % may be the effect or the level left. An outline of the steps: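 Infected erythrocyte cultures at 2.5% hematocrit and 7–12% parasitemia, synchronized to late-ring/early-trophozoite stage, were incubated with chloroquine-coumarin probe plus test agent for 10 h at 37 C. Cells were then washed, resuspended in PBS and read by flow cytometry (405 nm excitation, 450/50 filter). Hoechst-stained duplicate wells set parasitemia. Uptake = % infected erythrocytes fluorescent. Controls: PBS (negative), desipramine and parent compound (positive). ≥3 independent experiments; mean ± SEM.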

The test system of test [1] is Plasmodium falciparum. Description: Intrinsic antimalarial activity against chloroquine-sensitive Plasmodium falciparum 3D7 isolate MRA-102 assessed as reduction in parasite viability at 500 nM. The format is functional, organism-based.
For test [2], the system named is Plasmodium falciparum. Nature of the test: Intrinsic antimalarial activity against chloroquine-sensitive Plasmodium falciparum HB3 isolate MRA-155 assessed as reduction in parasite viability at 500 nM. Type of test: functional, organism-based.
Test [3] deals with Plasmodium falciparum. Description: Intrinsic antimalarial activity against intermediate chloroquine-resistant Plasmodium falciparum 7G8 isolate MRA-154 harboring CRT SVMNT haplotype mutant assessed as reduction in parasite viability at 500 nM. The format is functional, organism-based.
In test [4] the test system is Plasmodium falciparum. Description: Intrinsic antimalarial activity against chloroquine-resistant Plasmodium falciparum K1 isolate MRA-159 harboring CRT CVIET haplotype mutant assessed as reduction in parasite viability at 500 nM. The format is functional, organism-based.
For test [5], the system named is Plasmodium falciparum. Nature of the test: Intrinsic antimalarial activity against chloroquine-resistant Plasmodium falciparum Dd2 isolate MRA-156 harboring CRT K76T mutant assessed as reduction in parasite viability at 500 nM. The format is functional, organism-based.
Test [6] has as its system Plasmodium falciparum. Description: Intrinsic antimalarial activity against chloroquine/artemisinin-resistant Plasmodium falciparum ARS233 harboring CRT K76T mutant assessed as reduction in parasite viability at 500 nM. The format is functional, organism-based.
For test [7], the system named is Plasmodium falciparum. Nature of the test: Intrinsic antimalarial activity against chloroquine/artemisinin-resistant Plasmodium falciparum ARS272 harboring CRT K76T mutant assessed as reduction in parasite viability at 500 nM. Type of test: functional, organism-based.
In test [8] the test system is Plasmodium falciparum. Nature of the test: Intrinsic antimalarial activity against chloroquine-resistant Plasmodium falciparum NHP4559 harboring CRT K76T mutant assessed as reduction in parasite viability at 500 nM. The format is functional, organism-based.
In test [9] the test system is Plasmodium falciparum. Nature of the test: Intrinsic antimalarial activity against chloroquine/artemisinin-resistant Plasmodium falciparum NHP4773 harboring CRT K76T mutant assessed as reduction in parasite viability at 500 nM. Type of test: functional, organism-based.

Calls of active or inactive are those of the source. No cut-off for these calls is given here.

Consider `OC1(c2ccc(Cl)cc2)CCNCC1`, for which the Activity in the test with Plasmodium falciparum K1 is 27.5%. Moreover, the outcome in the test with Plasmodium falciparum [1], in the test with Plasmodium falciparum [2], in the test on Plasmodium falciparum [3], in the test with Plasmodium falciparum [4], in the test on Plasmodium falciparum [5] and with Plasmodium falciparum [6] was inactive. Further, the outcome in the test on Plasmodium falciparum [7], in the test on Plasmodium falciparum [8] and in the test with Plasmodium falciparum [9] was inactive.

On to `CNCCCN1c2ccccc2CCc2ccccc21`, for which the Activity in the test with Plasmodium falciparum K1 came to 78.8%.

For `N#CC(CCN1CCN(c2ccc(F)cc2)CC1)(c1ccccc1)c1ccccc1`, the Activity with Plasmodium falciparum K1 came to 49%. Besides, the outcome in the test on Plasmodium falciparum [1], in the test on Plasmodium falciparum [2], with Plasmodium falciparum [3], with Plasmodium falciparum [4], with Plasmodium falciparum [5] and in the test on Plasmodium falciparum [6] was inactive. For the same compound, the outcome in the test with Plasmodium falciparum [7], in the test on Plasmodium falciparum [8] and with Plasmodium falciparum [9] was inactive.

Turning to `Ic1ccccc1CN[C@@H]1C2CCN(CC2)[C@@H]1Cc1ccccc1` (relative stereo), the Activity with Plasmodium falciparum K1 was found to be 25.8%. Moreover, the result with Plasmodium falciparum [1], with Plasmodium falciparum [2], in the test with Plasmodium falciparum [3], in the test with Plasmodium falciparum [4], in the test on Plasmodium falciparum [5] and in the test with Plasmodium falciparum [6] was inactive. The result with Plasmodium falciparum [7], in the test with Plasmodium falciparum [8] and in the test on Plasmodium falciparum [9] was inactive.

Consider `N[C@@H]1C2CCN(CC2)[C@@H]1Cc1ccccc1` (relative stereo), for which the Activity in the test with Plasmodium falciparum K1 came to 40.1%. The result in the test with Plasmodium falciparum [1], in the test on Plasmodium falciparum [2], in the test on Plasmodium falciparum [3], with Plasmodium falciparum [4], in the test on Plasmodium falciparum [5] and in the test on Plasmodium falciparum [6] was inactive. In addition, the outcome in the test on Plasmodium falciparum [7], with Plasmodium falciparum [8] and in the test on Plasmodium falciparum [9] was inactive.

For `NC(=O)C(CCN1CCCCC1)(c1ccccc1)c1ccccc1`, the Activity in the test on Plasmodium falciparum K1 was determined as 63.2%. The result in the test on Plasmodium falciparum [1], in the test with Plasmodium falciparum [2], in the test on Plasmodium falciparum [3], with Plasmodium falciparum [4], with Plasmodium falciparum [5] and in the test with Plasmodium falciparum [6] was inactive. Moreover, the outcome in the test with Plasmodium falciparum [7], with Plasmodium falciparum [8] and in the test with Plasmodium falciparum [9] was inactive.

Turning to `N#CC(CCN1CCC(O)(c2ccc(Cl)cc2)CC1)(c1ccccc1)c1ccccc1`, in the test with Plasmodium falciparum K1, the Activity was found to be 25.9%. The outcome in the test on Plasmodium falciparum [1], with Plasmodium falciparum [2], in the test with Plasmodium falciparum [3], with Plasmodium falciparum [4], with Plasmodium falciparum [5] and in the test with Plasmodium falciparum [6] was inactive. In addition, the outcome with Plasmodium falciparum [7], with Plasmodium falciparum [8] and with Plasmodium falciparum [9] was inactive.

Regarding `NC(=O)C(CCN1CCN(c2ccc(F)cc2)CC1)(c1ccccc1)c1ccccc1`, the Activity with Plasmodium falciparum K1 stood at 57.7%. In addition, the result in the test with Plasmodium falciparum [1], in the test on Plasmodium falciparum [2], with Plasmodium falciparum [3], with Plasmodium falciparum [4], in the test on Plasmodium falciparum [5] and with Plasmodium falciparum [6] was inactive. In addition, the outcome in the test with Plasmodium falciparum [7], in the test on Plasmodium falciparum [8] and in the test with Plasmodium falciparum [9] was inactive.

`CSc1ccc2c(c1)C(=O)Cc1ccccc1S2`: the Activity with Plasmodium falciparum K1 was 49.3%. Also, the result in the test on Plasmodium falciparum [1], with Plasmodium falciparum [2], in the test on Plasmodium falciparum [3], in the test with Plasmodium falciparum [4], with Plasmodium falciparum [5] and with Plasmodium falciparum [6] was inactive. Besides, the result in the test with Plasmodium falciparum [7], in the test with Plasmodium falciparum [8] and in the test with Plasmodium falciparum [9] was inactive.

As to `NCC(CCN1CCCCC1)(c1ccccc1)c1ccccc1`, the Activity in the test with Plasmodium falciparum K1 came to 61%. Also, the result with Plasmodium falciparum [1], in the test on Plasmodium falciparum [2], in the test with Plasmodium falciparum [3], in the test on Plasmodium falciparum [4], in the test on Plasmodium falciparum [5] and with Plasmodium falciparum [6] was inactive. In addition, the outcome in the test on Plasmodium falciparum [7], in the test on Plasmodium falciparum [8] and in the test with Plasmodium falciparum [9] was inactive.

Regarding `NC(=O)C(CCN1CCC(O)CC1)(c1ccccc1)c1ccccc1`, the Activity in the test on Plasmodium falciparum K1 came out at 51.3%. Moreover, the result in the test on Plasmodium falciparum [1], with Plasmodium falciparum [2], in the test with Plasmodium falciparum [3], in the test on Plasmodium falciparum [4], in the test on Plasmodium falciparum [5] and with Plasmodium falciparum [6] was inactive. In addition, the outcome with Plasmodium falciparum [7], with Plasmodium falciparum [8] and in the test with Plasmodium falciparum [9] was inactive.

Consider `O=C1Cc2ccccc2Sc2ccccc21`, for which the Activity in the test on Plasmodium falciparum K1 amounted to 50.7%. For the same compound, the outcome with Plasmodium falciparum [1], in the test on Plasmodium falciparum [2], with Plasmodium falciparum [3], in the test on Plasmodium falciparum [4], in the test with Plasmodium falciparum [5] and with Plasmodium falciparum [6] was inactive. Further, the outcome in the test with Plasmodium falciparum [7], in the test on Plasmodium falciparum [8] and with Plasmodium falciparum [9] was inactive.

Regarding `CC(C)(C)OC(=O)N1CCCC(N)C1` (stereo unspecified), the Activity with Plasmodium falciparum K1 came out at 52.2%. The outcome in the test on Plasmodium falciparum [1], in the test with Plasmodium falciparum [2], in the test with Plasmodium falciparum [3], in the test on Plasmodium falciparum [4], in the test with Plasmodium falciparum [5] and in the test with Plasmodium falciparum [6] was inactive. Moreover, the outcome with Plasmodium falciparum [7], in the test on Plasmodium falciparum [8] and in the test on Plasmodium falciparum [9] was inactive.

As to `Ic1ccccc1CNCC(c1ccccc1)c1ccccc1`, the Activity with Plasmodium falciparum K1 came to 50.9%. For the same compound, the result in the test on Plasmodium falciparum [1], in the test on Plasmodium falciparum [2], with Plasmodium falciparum [3], with Plasmodium falciparum [4], in the test with Plasmodium falciparum [5] and in the test with Plasmodium falciparum [6] was inactive. Also, the result with Plasmodium falciparum [7], with Plasmodium falciparum [8] and in the test on Plasmodium falciparum [9] was inactive.

In the case of `NCC(CCN1CCN(c2ccc(F)cc2)CC1)(c1ccccc1)c1ccccc1`, the Activity in the test on Plasmodium falciparum K1 was determined as 60.5%. In addition, the result in the test with Plasmodium falciparum [1], in the test with Plasmodium falciparum [2], in the test with Plasmodium falciparum [3], in the test with Plasmodium falciparum [4], in the test with Plasmodium falciparum [5] and in the test with Plasmodium falciparum [6] was inactive. In addition, the outcome with Plasmodium falciparum [7], in the test with Plasmodium falciparum [8] and in the test on Plasmodium falciparum [9] was inactive.

Turning to `O=C1Cc2ccccc2Sc2ccc(Cl)cc21`, the Activity in the test with Plasmodium falciparum K1 is 49.1%. Also, the outcome in the test with Plasmodium falciparum [1], with Plasmodium falciparum [2], with Plasmodium falciparum [3], in the test with Plasmodium falciparum [4], in the test on Plasmodium falciparum [5] and in the test on Plasmodium falciparum [6] was inactive. Further, the result in the test on Plasmodium falciparum [7], in the test on Plasmodium falciparum [8] and in the test on Plasmodium falciparum [9] was inactive.

On to `O=C1C2CCN(CC2)C1Cc1ccccc1` (stereo unspecified), for which the Activity in the test on Plasmodium falciparum K1 was found to be 34.7%. In addition, the outcome in the test with Plasmodium falciparum [1], in the test with Plasmodium falciparum [2], in the test on Plasmodium falciparum [3], in the test on Plasmodium falciparum [4], in the test on Plasmodium falciparum [5] and with Plasmodium falciparum [6] was inactive. For the same compound, the result in the test on Plasmodium falciparum [7], in the test on Plasmodium falciparum [8] and with Plasmodium falciparum [9] was inactive.

Take `CC(C)(C)OC(=O)N1CCCC(NCc2ccccc2I)C1` (stereo unspecified): the Activity in the test with Plasmodium falciparum K1 amounted to 40.5%. For the same compound, the result with Plasmodium falciparum [1], in the test with Plasmodium falciparum [2], in the test on Plasmodium falciparum [3], with Plasmodium falciparum [4], in the test on Plasmodium falciparum [5] and with Plasmodium falciparum [6] was inactive. Also, the outcome in the test with Plasmodium falciparum [7], with Plasmodium falciparum [8] and in the test with Plasmodium falciparum [9] was inactive.
